# CHOP inhibitor = blocks CHOP induction under ER stress | CHO-K1 CHOP-promoter luciferase, tunicamycin-induced, 15-18 h | AID 2732 | inhibition, % at 10 µM | 220,000 compounds, 3.8% hits;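 active = compounds that reduced the stress-induced luciferase reporter signal by more than about 70% of percent inhibition, limit read from the data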;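 also: 0% = tunicamycin plus vehicle and 100% = wells without tunicamycin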
# Lmaj promast = inhibitors of Leishmania major promastigote growth; Leishmania major promastigotes, resazurin fluorescence viability; 200,000 compounds, 9% hits; inhibition, % at 10 µM; AID 1063;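 also: promastigotes grown with compound for 44 hours at 28 °C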
# PKD1 inh = PKD1 (human) kinase inhibition. inhibition, % (no concentration beside the values). Q15139. PKD1 kinase fluorescence polarization assay. AID 797. 200,000 compounds, 0.056% hits
# Wee1 stabilizer = inhibitors of human Wee1 degradation; 220,000 compounds, 1.2% hits; P30291; AID 1321; HeLa Luc-Wee1K328M stability, luciferase luminescence; 100% = proteasome inhibitor MG132 effect; reporter increase, % at 5 µM;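 active = activation above the mean of all tested compounds plus 3 SD, set per screening run, cut at about 8.8% in these data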;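 also: cells exposed to compound for 20 h before luminescence read; 0% = DMSO alone and 100% = MG132 at 30 µM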
# Rad51 HR inh = blocks human Rad51 in homologous recombination; Q06609; hRad51 DNA strand exchange, fluorescence dequenching; inhibition, % at 10 µM; 200,000 compounds, 0.085% hits; AID 1385;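 active = inhibition above 40% at the single screening dose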;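 also: 0% = DMSO control wells and 100% = blanks with heterologous ssDNA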
# Target sequence (Q06609 whole entry, looked up): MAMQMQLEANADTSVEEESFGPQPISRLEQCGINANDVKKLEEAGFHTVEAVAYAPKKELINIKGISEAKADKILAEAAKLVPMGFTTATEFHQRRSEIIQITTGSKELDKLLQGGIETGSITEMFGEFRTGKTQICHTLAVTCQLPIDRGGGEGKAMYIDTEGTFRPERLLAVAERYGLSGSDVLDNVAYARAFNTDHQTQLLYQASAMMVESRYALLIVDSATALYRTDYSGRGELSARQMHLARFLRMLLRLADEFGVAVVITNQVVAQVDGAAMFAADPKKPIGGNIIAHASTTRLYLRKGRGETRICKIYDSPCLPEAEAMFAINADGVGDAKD
#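 System: human Rad51 nucleoprotein filaments preassembled on unlabelled ssDNA. Reagent: labelled 47-mer dsDNA for strand exchange. Schedule: 30-min compound preincubation and 15-min exchange, both room temperature. Measured by: FRET fluorescence dequenching, excitation 485 nm, emission 520 nm. Read-out: Fluorescence-based percent inhibition, control- and blank-normalised. Benchmarks: plate controls and plate blanks.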
# Arbovirus anti = arbovirus infection inhibition; arbovirus infection cell-based antiviral screen; inhibition, % at 10 µM; 200,000 compounds, 0.37% hits; AID 1251; in the data active = inhibition above about 30%
# * = called active by the depositor; . = no result given. The list is not random: actives were taken first. Their share in the collection is about 12%. Rule as the data show it, unless noted: active = inhibition above about 50%; inactive = the rest.
SMILES,CHOP inhibitor,Lmaj promast,PKD1 inh,Wee1 stabilizer,Rad51 HR inh,Arbovirus anti
CNC(=S)N1CCC(NC(=O)c2ccco2)CC1,8,.,.,-4,0,.
COC(=O)c1cc(NC2c3ncccc3C(=O)N2Cc2ccccc2)cc(C(=O)OC)c1 (stereo unspecified),-5,53*,-2,-3,4,7
O=C(OCc1nc2ccccc2s1)[C@@H]1CCCN1S(=O)(=O)c1ccccc1F,31,-4,-6,3,8,-5
CCOc1ccc(NC2c3ccccc3C(=O)N2Cc2ccco2)cc1 (stereo unspecified),73*,24,-3,0,3,3
CCCCNC(=O)Oc1c(Br)cc2sc(=O)oc2c1Br,103*,.,.,1,15,.
O=C1CCc2ccc(NS(=O)(=O)c3ccc(F)cc3)cc2N1,-6,-4,-10,-2,6,-2
Cc1ccc2c(c1)c(C)c(C)n2CC(O)Cn1nc(C)c(Br)c1C (stereo unspecified),86*,49,-13,0,0,2
FC(F)(F)c1ccc(N2CCN(c3cc(-c4ccccc4)nc4ncnn34)CC2)nc1,74*,27,-7,-2,0,3
COC(=O)CSc1nnc(-c2ccc(S(=O)(=O)N3CCCCC3)cc2)o1,29,-4,4,1,-8,-5
COc1ccc(/C=N/NC(=O)CCc2n[nH]c(=O)[nH]c2=O)cc1OC,-9,0,4,4,-5,-15
O=C(Oc1c(CN2CCOCC2)cc(Cl)c2cccnc12)c1cccs1,-60,100*,3,0,-2,-4
COc1ccc(/C=C2\SC(=S)N(CC(=O)N3CCN(C)CC3)C2=O)cc1,2,.,.,-1,-4,.
Cc1cc(NC(=O)COC(=O)c2oc3c(Cl)cccc3c2C)no1,74*,-3,-5,0,4,6
O=C(CC1Sc2ccccc2NC1=O)c1ccc(Br)cc1 (stereo unspecified),72*,45,10,5,6,2
O=S(=O)(Nc1cccc(CCc2ccccn2)c1)c1ccc2ccccc2c1,84*,-2,-6,-2,.,10
Cc1cc(C(=O)COC(=O)CNC(=O)c2ccccc2)c(C)n1CC1CCCO1 (stereo unspecified),90*,-4,-7,-2,.,-8
CC(C)(C)SCCNS(=O)(=O)c1ccc(F)cc1,61,-3,-1,-1,4,5
CC1CCN(CC(=O)N2c3ccccc3CC2C)CC1 (stereo unspecified),0,2,0,3,.,2
CCN1CCN(CCNC(=O)c2ccc(/C=C3/Sc4ccccc4N(Cc4cccc(Cl)c4)C3=O)cc2)CC1,33,101*,3,0,.,-30
OC(CNC1CCCCC1)COCCOc1ccc(Br)cc1 (stereo unspecified),22,95*,-16,-2,-2,-32
O=P(Cc1ccccc1O)(c1ccccc1)c1ccccc1,-7,0,10,-1,5,5
CS(=O)(=O)c1[nH]nc(-c2cccc(Cl)c2)c1C#N,-10,.,.,2,-15,.
CC1(c2ccccc2)CC(C)(C)N2C(=O)Cc3cccc1c32 (stereo unspecified),72*,4,5,5,-3,10
CCN(c1ccccc1)S(=O)(=O)c1ccc(NCC2COc3ccccc3O2)nc1 (stereo unspecified),85*,11,-2,-2,0,-21
O=C(Nc1cccc2ccccc12)C12CC3CC(C1)CC(n1cnc([N+](=O)[O-])n1)(C3)C2,-13,73*,-3,2,1,-25
SMILES,CHOP inhibitor,Lmaj promast,PKD1 inh,Wee1 stabilizer,Rad51 HR inh,Arbovirus anti
Cc1ccc(S(=O)(=O)c2c(C)nn(C(C)(C)C)c2OC(=O)CC(C)C)cc1,80*,15,-2,0,3,6
COc1ccc([N+](=O)[O-])cc1N/C(=N/S(=O)(=O)c1ccccc1)c1ccccc1,16,20,-8,2,7,0
O=S(=O)(Nc1nc2ccccc2[nH]1)c1ccc(Cl)cc1,17,57*,4,-2,-10,-7
N#CC(C#N)=c1ccc2c(c1)NC1(CCCCC1)N=2,.,100*,-3,2,-1,1
CC(/C=N/NC(=O)c1cc(C2CC2)[nH]n1)=C\c1ccccc1,-4,.,.,-2,17,.
Cc1cc([N+](=O)[O-])nn1CCCC(=O)NCc1ccc(F)cc1,-9,-9,-3,3,12,9
CC1(C)CC(=O)C2=C(C1)Nc1ccccc1NC2c1ccccn1 (stereo unspecified),15,-1,0,3,-2,-1
O=C1CCCC2=C1C(c1ccc(Cl)cc1)n1c(s/c(=C\c3ccc4ccncc4c3)c1=O)=N2 (stereo unspecified),29,98*,2,2,-18,18
Cc1c(CCOC(=O)C23CC4CC(CC(C)(C4)C2)C3)sc[n+]1Cc1ccccc1,5,100*,-8,-1,7,-18
Cc1ccc(-c2c(C(=O)NCc3ccccc3)oc(=O)c3ccccc23)cc1,19,3,-5,5,-14,9
CCCc1ccc(-c2cc(NC(=O)CSc3nnc(N)s3)n(-c3ccccc3)n2)cc1,-3,8,8,10*,3,-34
Cc1cc(C)n2nc(-c3sccc3-n3cccc3)cc2n1,-28,16,-5,1,2,-1
O=C(c1cccc(F)c1)N1C2C=CC(C2)C1(C(F)(F)F)C(F)(F)F (stereo unspecified),13,-7,-3,-3,7,0
O=C(CCN1C(=O)/C(=C/c2cccc(Br)c2)SC1=S)Nc1cccnc1,87*,0,-7,1,5,-8
Cc1ccccc1N=C1NC(=O)/C(=C/c2cccn2-c2cccc(C(=O)O)c2)S1,7,-5,-2,-1,-7,76*
O=c1[nH]c(-c2ccc(F)cc2)nc2c1sc(=S)n2-c1ccccc1,33,14,0,1,25,19
CS(=O)(=O)c1ccc(Sc2nc3ccccc3s2)c([N+](=O)[O-])c1,6,80*,-5,0,-1,-20
CN(Cc1nc(-c2ccc(C(F)(F)F)cc2)no1)C1CCOCC1,6,-1,-3,-4,2,-3
COc1cc(NC(=O)Cn2nc(-c3ccc(F)cc3)ccc2=O)ccc1-n1cnnn1,1,-8,-3,1,-2,4
O=C(Cn1nnc(-c2cccs2)n1)NNC(=O)c1ccccc1Cl,-2,.,.,-2,-18,.
c1ccc(-c2csc3ncnc(NCCCN4CCOCC4)c23)cc1,6,6,2,2,-8,43*
Cc1ccc2c(c1)N(C(=O)c1ccco1)C(C)(C)c1ssc(=S)c1-2,31,98*,-2,-2,-6,-6
O=C1OCC2=C1C(c1ccc(F)cc1)CC(=O)N2c1ccccc1 (stereo unspecified),6,-7,4,8.9*,.,0
O=C(COc1ccc(Br)cc1)N/N=C1/SCC(=O)N1Cc1ccco1,10,15,-1,-4,-15,9
O=C(O)c1ccc(Cl)c(S(=O)(=O)Nc2cccc(C(=O)Nc3cccc(C(F)(F)F)c3)c2)c1,26,-5,-8,0,0,7
COc1ccc(-c2noc(CCCc3ccccc3)n2)cc1OC,72*,-13,-8,-3,-6,-24

# Source: PubChem (several laboratories)
